This note sets out measurements from ChEMBL document CHEMBL3779801, “Discovery of the Selective CYP17A1 Lyase Inhibitor BMS-351 for the Treatment of Prostate Cancer” (ACS Med Chem Lett, 2016).

The nature of data set [1]: Metabolic stability in cynomolgus monkey liver microsomes assessed as parent compound remaining at 0.5 uM incubated for 10 mins. The data set is classed as ADME, Macaca fascicularis. Particulars: read-out: Stability. An outline of the steps:
(§1)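 Compound at 0.5 μM was incubated with human, mouse or cynomolgus liver microsomes for 10 min.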

Data set [2] in a line: Volume of distribution at steady state in cynomolgus monkey plasma at 2 mg/kg, iv by LC-MS/MS analysis. The class given is ADME, organism-based, Macaca fascicularis. The note with it: read-out: Vdss. An outline of the steps: (§2)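 Cynomolgus monkeys were dosed intravenously. Plasma parameters are given as mean ± standard deviation.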
The target in a further data set is T1, Steroid 21-hydroxylase (Homo sapiens, UniProt P08686).
T1 sequence (P08686 whole entry): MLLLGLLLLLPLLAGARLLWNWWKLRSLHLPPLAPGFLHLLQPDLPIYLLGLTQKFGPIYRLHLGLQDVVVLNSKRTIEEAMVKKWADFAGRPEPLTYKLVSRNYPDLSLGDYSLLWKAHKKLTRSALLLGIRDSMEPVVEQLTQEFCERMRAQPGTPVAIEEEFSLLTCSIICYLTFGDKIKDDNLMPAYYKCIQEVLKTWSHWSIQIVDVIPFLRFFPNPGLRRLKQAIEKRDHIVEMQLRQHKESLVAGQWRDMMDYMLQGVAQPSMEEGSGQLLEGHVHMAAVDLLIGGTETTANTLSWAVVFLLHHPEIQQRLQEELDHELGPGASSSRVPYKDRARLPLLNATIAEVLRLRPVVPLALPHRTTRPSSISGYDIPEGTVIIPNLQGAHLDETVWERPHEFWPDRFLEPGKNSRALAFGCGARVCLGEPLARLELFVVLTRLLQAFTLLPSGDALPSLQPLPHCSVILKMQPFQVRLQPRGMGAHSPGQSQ
Kind of data set: Inhibition of CYP21A2 in human H295R cells using hydroxy progesterone as substrate incubated for 120 mins by LC-MS method. The data set is classed as ADME, cell-based.

Data set [3] is described as follows: Intrinsic permeability from apical to basolateral side in human Caco2 cells. The data set is classed as ADME, cell-based. The note with it: Caco-2.
Data set [4] can be described thus: Clearance in cynomolgus monkey plasma at 2 mg/kg, iv by LC-MS/MS analysis. The data set is classed as ADME, organism-based, Macaca fascicularis. An outline of the steps: as §2
Data set [5] in a line: Tmax in one day castrated cynomolgus monkey at 1.5 mg/kg, po bid. The data set is classed as ADME, organism-based, Macaca fascicularis. Particulars: male, in vivo. Summed up: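 Castrated cynomolgus monkeys were studied over one day with oral BID dosing at time 0 and 8 h. Plasma levels were sampled at set time points over 1–24 h and reported as average ± standard deviation in nM, n = 4.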

Data set [6] in a line: Oral bioavailability in cynomolgus monkey plasma at 4 mg/kg after 0.25 to 45 hrs by LC-MS/MS analysis. The data set is classed as ADME, organism-based, Macaca fascicularis. Summed up: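 Oral bioavailability in cynomolgus monkey came from oral dosing of a solution formulation combined with a separate 2 mg/kg iv dose. Values are mean ± standard deviation.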
The next data set deals with Cynomolgus monkey. Briefly: Effect on progesterone level in one day castrated cynomolgus monkey assessed as baseline level at 1.5 mg/kg, po bid for 24 hrs by radiometric immunoassay. The class given is ADME, organism-based, Macaca fascicularis. The note with it: in vivo.
The target in data set [7] is T2, Steroid 17-alpha-hydroxylase/17,20 lyase (Macaca fascicularis, UniProt Q2XVA1).
T2 sequence (Q2XVA1 whole entry): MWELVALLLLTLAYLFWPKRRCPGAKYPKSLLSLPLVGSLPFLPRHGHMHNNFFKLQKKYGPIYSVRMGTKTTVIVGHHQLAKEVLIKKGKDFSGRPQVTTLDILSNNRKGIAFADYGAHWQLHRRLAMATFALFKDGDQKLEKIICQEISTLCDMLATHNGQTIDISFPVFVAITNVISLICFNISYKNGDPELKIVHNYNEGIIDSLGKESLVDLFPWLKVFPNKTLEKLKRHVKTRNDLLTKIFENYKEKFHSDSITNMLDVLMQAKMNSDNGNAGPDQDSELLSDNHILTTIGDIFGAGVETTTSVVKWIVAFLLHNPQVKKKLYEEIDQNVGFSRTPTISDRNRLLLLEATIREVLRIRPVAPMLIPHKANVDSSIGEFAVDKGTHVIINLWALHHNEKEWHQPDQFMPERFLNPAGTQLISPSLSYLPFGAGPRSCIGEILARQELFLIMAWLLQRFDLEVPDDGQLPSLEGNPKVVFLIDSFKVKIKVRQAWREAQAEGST
Kind of data set: Selectivity ratio of cynomolgus monkey CYP17A1 hydroxylase activity using pregnenolone substrate to cynomolgus monkey CYP17A1 lyase activity using [3H]-hydroxypregnenolone substrate. An outline of the steps:
(§3)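 Hydroxylase and lyase activities were run with different enzyme preparations, so the hydroxylase/lyase ratios are estimates.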

Data set [8] can be described thus: Metabolic stability in mouse liver microsomes assessed as parent compound remaining at 0.5 uM incubated for 10 mins. The class given is ADME. Particulars: read-out: Stability. Summed up: as §1
(In general: Liver microsomes are vesicles of endoplasmic reticulum, rich in cytochrome P450 enzymes.)

Data set [9] is described as follows: Inhibition of cynomolgus monkey CYP11B1 using hydroxy progesterone as substrate incubated for 120 mins by LC-MS method. The arrangement: species or system Macaca fascicularis.
Another data set concerns the target T3, Cytochrome P450 1A2 (Homo sapiens, UniProt P05177).
T3 sequence (P05177 whole entry): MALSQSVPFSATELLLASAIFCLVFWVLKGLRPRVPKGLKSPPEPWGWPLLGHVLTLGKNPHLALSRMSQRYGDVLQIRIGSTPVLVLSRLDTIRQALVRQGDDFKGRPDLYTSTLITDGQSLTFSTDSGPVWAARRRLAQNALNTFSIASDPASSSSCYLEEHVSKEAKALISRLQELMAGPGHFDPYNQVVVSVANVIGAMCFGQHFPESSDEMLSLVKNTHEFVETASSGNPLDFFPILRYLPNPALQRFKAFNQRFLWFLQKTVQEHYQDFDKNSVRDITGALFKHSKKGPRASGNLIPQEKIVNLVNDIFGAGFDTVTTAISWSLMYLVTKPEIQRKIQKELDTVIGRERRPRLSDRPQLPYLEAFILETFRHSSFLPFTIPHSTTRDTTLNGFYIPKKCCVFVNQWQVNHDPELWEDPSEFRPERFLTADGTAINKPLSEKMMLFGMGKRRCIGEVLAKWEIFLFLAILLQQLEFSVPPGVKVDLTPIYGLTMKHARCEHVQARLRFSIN
Kind of data set: Inhibition of CYP1A2 (unknown origin). The class given is ADME.

In data set [10] the target is T4, Steroid 17-alpha-hydroxylase/17,20 lyase (Homo sapiens, UniProt P05093).
T4 sequence (P05093 whole entry): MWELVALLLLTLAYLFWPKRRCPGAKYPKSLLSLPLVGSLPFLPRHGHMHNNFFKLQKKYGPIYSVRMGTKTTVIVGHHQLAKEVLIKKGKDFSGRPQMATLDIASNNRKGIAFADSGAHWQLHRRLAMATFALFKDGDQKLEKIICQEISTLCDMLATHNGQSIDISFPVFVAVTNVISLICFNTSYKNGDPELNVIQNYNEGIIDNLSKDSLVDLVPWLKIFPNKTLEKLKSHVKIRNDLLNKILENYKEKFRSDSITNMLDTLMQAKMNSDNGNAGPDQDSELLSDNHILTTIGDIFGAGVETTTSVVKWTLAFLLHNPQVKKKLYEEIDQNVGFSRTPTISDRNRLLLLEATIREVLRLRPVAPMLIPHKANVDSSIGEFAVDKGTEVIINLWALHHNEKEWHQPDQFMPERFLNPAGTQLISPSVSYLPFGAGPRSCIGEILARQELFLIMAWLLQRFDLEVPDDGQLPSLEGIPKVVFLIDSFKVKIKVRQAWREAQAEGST
Briefly: Selectivity ratio of human CYP17A1 hydroxylase activity expressed in Escherichia coli using pregnenolone substrate to human CYP17A1 lyase activity expressed in HEK293 cell microsomes using [3H]-hydroxypregnenolone substrate. Summed up:
as §3

A short description of data set [11]: Inhibition of cynomolgus monkey CYP21A2 using hydroxy progesterone as substrate incubated for 120 mins by LC-MS method. The arrangement: species or system Macaca fascicularis.

As a reminder, the IC50 is the point on the concentration scale where inhibition reaches its midpoint. The term Papp A→B denotes how fast a substance crosses the layer from the apical side. What is called clearance is the rate of elimination divided by the concentration. A word on the Tmax: it is the time at which the peak concentration occurs. The term bioavailability denotes dose-corrected exposure relative to a reference, in per cent.

Where only a bound is given, the exact number is not on record here.

On to `Cc1ccncc1-c1cccc2c1ncn2CC(F)(F)F`, for which the remaining at 10 min, 0.5 µM in [1] was 83%; in [8] it was 66%. Besides, in data set [2], the Vd was found to be 4.4 L/kg. The IC50 at Steroid 21-hydroxylase was over 7.5 µM; in data set [9] it was over 7.5 µM; on Cytochrome P450 1A2 it was 9 µM; in data set [11] it was over 7.5 µM. Also, in [3], the apical-to-basolateral permeability (Papp A→B) came to 40 ×10⁻⁶ cm/s. This compound had a clearance in [4] of 19 mL/min/kg. Moreover, in data set [5], the Tmax stood at 1 h. This compound gave a bioavailability in [6] of 97%. Further, the Activity entry in the data set with Cynomolgus monkey is reported as “Non-toxic”. Also, the Selectivity ratio came out at 11 in [7] and 10 in data set [10].
